According to ChEMBL document CHEMBL4177549, “Malonylginsenosides with Potential Antidiabetic Activities from the Flower Buds of Panax ginseng” (J Nat Prod, 2017):
The source made the active and inactive calls. No cut-off for these calls is given here.

How the values were obtained:
L6 [1] = test: Induction of glucose consumption in differentiated rat L6 cells at 20 uM incubated for 12 hrs in presence of 0.5% bovine serum albumin and low-glucose by glucose oxidase method; format: functional, cell-based
Procedure, shortened: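 L6 myoblasts were grown in high-glucose DMEM with 10% FBS and then differentiated into myotubes in 2% FBS for 4−6 days. The myotubes were treated for 12 h in low-glucose (1000 mg/L) DMEM with 0.5% BSA. Medium glucose was measured by glucose oxidase. Consumption was calculated as the glucose in cell-free blank wells minus the glucose in wells with cells.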

[2] = molecular target: T1, AMPK alpha2/beta1/gamma1 (Homo sapiens) (UniProt P54646+P54619+Q9Y478); test: Activation of recombinant AMPKalpha2beta1gamma1 (unknown origin) expressed in Escherichia coli BL21 in presence of CaMKKbeta (unknown origin) incubated for 45 mins in presence of substrate-1 peptide and ATP by HTRF assay relative to untreated control
AMPK alpha2/beta1/gamma1 = AMPK alpha2/beta1/gamma1 (Homo sapiens, UniProt P54619+P54646+Q9Y478); test: Activation of recombinant AMPKalpha2beta1gamma1 (unknown origin) expressed in Escherichia coli BL21 in presence of CaMKKbeta (unknown origin) incubated for 45 mins in presence of substrate-1 peptide and ATP by HTRF assay
L6 [3] = test: Induction of glucose consumption in differentiated rat L6 cells at 10 uM incubated for 12 hrs in presence of 0.5% bovine serum albumin and low-glucose by glucose oxidase method; format: functional, cell-based
Procedure, shortened: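 L6 myoblasts grown in high-glucose (4500 mg/L) DMEM with 10% FBS, then differentiated to myotubes in high-glucose DMEM with 2% FBS for 4−6 days. Compound added in 0.5% BSA low-glucose (1000 mg/L) DMEM for 12 h. Medium glucose read by glucose oxidase method. Consumption calculated as cell-free blank wells minus wells with cells.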

[4] = molecular target: T1, AMPK alpha2/beta1/gamma1 (Homo sapiens); test: Activation of recombinant AMPKalpha2beta1gamma1 (unknown origin) expressed in Escherichia coli BL21 in presence of CaMKKbeta (unknown origin) at 10 uM incubated for 45 mins in presence of substrate-1 peptide and ATP by HTRF assay relative to untreated control

T1 sequence (P54619 whole entry partner): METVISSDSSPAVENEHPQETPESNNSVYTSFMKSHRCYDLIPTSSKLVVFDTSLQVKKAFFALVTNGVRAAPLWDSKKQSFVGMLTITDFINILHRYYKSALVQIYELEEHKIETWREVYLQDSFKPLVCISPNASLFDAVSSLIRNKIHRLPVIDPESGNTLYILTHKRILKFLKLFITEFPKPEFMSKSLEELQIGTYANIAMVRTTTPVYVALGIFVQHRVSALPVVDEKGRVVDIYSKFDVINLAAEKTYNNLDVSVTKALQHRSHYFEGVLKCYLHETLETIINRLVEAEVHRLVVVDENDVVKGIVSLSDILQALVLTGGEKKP
T1 sequence (P54646 whole entry): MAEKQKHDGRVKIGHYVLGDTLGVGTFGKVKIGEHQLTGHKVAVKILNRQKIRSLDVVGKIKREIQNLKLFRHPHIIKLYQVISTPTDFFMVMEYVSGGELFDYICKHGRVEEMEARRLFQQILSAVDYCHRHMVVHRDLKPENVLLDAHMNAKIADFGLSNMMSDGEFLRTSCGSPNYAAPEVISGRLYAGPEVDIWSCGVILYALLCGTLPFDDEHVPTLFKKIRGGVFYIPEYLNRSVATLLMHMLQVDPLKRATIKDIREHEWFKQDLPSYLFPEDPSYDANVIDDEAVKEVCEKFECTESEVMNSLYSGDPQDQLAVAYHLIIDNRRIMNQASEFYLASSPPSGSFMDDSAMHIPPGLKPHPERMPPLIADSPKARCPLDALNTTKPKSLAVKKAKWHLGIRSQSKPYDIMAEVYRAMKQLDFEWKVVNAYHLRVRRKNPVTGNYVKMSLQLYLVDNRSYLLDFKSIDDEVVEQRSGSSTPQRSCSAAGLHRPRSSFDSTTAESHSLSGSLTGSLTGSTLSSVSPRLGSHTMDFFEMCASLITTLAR
T1 sequence (Q9Y478 2-270 partner limits assumed): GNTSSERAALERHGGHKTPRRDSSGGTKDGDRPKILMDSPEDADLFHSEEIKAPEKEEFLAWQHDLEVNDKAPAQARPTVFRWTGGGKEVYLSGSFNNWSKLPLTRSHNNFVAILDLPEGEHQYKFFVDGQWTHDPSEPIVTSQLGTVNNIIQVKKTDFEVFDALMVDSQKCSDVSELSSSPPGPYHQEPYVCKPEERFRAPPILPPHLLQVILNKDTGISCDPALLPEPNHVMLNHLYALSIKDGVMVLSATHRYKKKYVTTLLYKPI
Sequence of AMPK alpha2/beta1/gamma1 (P54646 whole entry): as the sequence (P54646 whole entry) above
Sequence of AMPK alpha2/beta1/gamma1 (P54619 whole entry): as the sequence (P54619 whole entry partner) above
Sequence of AMPK alpha2/beta1/gamma1 (Q9Y478 whole entry): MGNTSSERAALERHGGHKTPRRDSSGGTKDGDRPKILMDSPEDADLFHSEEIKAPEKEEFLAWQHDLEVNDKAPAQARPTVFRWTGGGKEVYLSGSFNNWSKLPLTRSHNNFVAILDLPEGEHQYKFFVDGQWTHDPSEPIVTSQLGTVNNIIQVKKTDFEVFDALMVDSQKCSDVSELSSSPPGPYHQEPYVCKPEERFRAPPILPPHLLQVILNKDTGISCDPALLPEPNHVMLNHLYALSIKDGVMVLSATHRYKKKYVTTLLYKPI

Structure (SMILES) | Activity (L6 [1]) | fold change (FC) [2] | EC50 (AMPK alpha2/beta1/gamma1) [nM] | Activity (L6 [3]) | Activity [4]
CC(C)=CCC[C@](C)(O[C@@H]1O[C@H](CO[C@@H]2OC[C@H](O)[C@H](O)[C@H]2O)[C@@H](O)[C@H](O)[C@H]1O)[C@H]1CC[C@]2(C)[C@@H]1[C@H](O)C[C@@H]1[C@@]3(C)CC[C@H](O[C@@H]4O[C@H](CO)[C@@H](O)[C@H](O)[C@H]4O[C@@H]4O[C@H](COC(=O)CC(=O)O)[C@@H](O)[C@H](O)[C@H]4O)C(C)(C)[C@@H]3CC[C@]12C | Active |  |  |  | 
CC(C)=CCC[C@](C)(O[C@@H]1O[C@H](CO)[C@@H](O)[C@H](O)[C@H]1O)[C@H]1CC[C@]2(C)[C@@H]1[C@H](O)C[C@@H]1[C@@]3(C)CC[C@H](O[C@@H]4O[C@H](CO)[C@@H](O)[C@H](O)[C@H]4O[C@@H]4O[C@H](CO)[C@@H](OC(=O)CC(=O)O)[C@H](O)[C@H]4O)C(C)(C)[C@@H]3CC[C@]12C |  | 1.7 to 4.7 | 16.8 to 2800 |  | 
CC(C)=CCC[C@](C)(O[C@@H]1O[C@H](CO[C@@H]2O[C@H](CO)[C@@H](O)[C@H](O)[C@H]2O)[C@@H](O)[C@H](O)[C@H]1O)[C@H]1CC[C@]2(C)[C@@H]1[C@H](O)C[C@@H]1[C@@]3(C)CC[C@H](O[C@@H]4O[C@H](CO)[C@@H](O)[C@H](O)[C@H]4O[C@@H]4O[C@H](CO)[C@@H](O)[C@H](O)[C@H]4O)C(C)(C)[C@@H]3CC[C@]12C [GINSENOSIDE RB1] |  |  | 16.8 to 2800 |  | 
CC(C)=CCC[C@](C)(O[C@@H]1O[C@H](CO[C@@H]2OC[C@H](O)[C@H](O)[C@H]2O)[C@@H](O)[C@H](O)[C@H]1O)[C@H]1CC[C@]2(C)[C@@H]1[C@H](O)C[C@@H]1[C@@]3(C)CC[C@H](O[C@@H]4O[C@H](CO)[C@@H](O)[C@H](O)[C@H]4O[C@@H]4O[C@H](CO)[C@@H](O)[C@H](O)[C@H]4O)C(C)(C)[C@@H]3CC[C@]12C [GINSENOSIDE RB2] | Active | 4.7 | 16.8 | Active | 
CC(C)=CCC[C@](C)(O[C@@H]1O[C@H](CO)[C@@H](O)[C@H](O)[C@H]1O)[C@H]1CC[C@]2(C)[C@@H]1[C@H](O)C[C@@H]1[C@@]3(C)CC[C@H](O)C(C)(C)[C@@H]3[C@@H](O[C@@H]3O[C@H](COC(=O)CC(=O)O)[C@@H](O)[C@H](O)[C@H]3O[C@@H]3O[C@@H](C)[C@H](O)[C@@H](O)[C@H]3O)C[C@]12C | Active |  |  |  | 
CC(C)=CCC[C@](C)(O[C@@H]1O[C@H](CO)[C@@H](O)[C@H](O)[C@H]1O)[C@H]1CC[C@]2(C)[C@@H]1[C@H](O)C[C@@H]1[C@@]3(C)CC[C@H](O[C@@H]4O[C@H](CO)[C@@H](O)[C@H](O)[C@H]4O[C@@H]4O[C@H](COC(=O)CC(=O)O)[C@@H](O)[C@H](O)[C@H]4O)C(C)(C)[C@@H]3CC[C@]12C |  | 1.7 to 4.7 | 16.8 to 2800 |  | 
CC(C)=CCC[C@](C)(O[C@@H]1O[C@H](CO[C@@H]2O[C@H](CO)[C@@H](OC(=O)CC(=O)O)[C@H](O)[C@H]2O)[C@@H](O)[C@H](O)[C@H]1O)[C@H]1CC[C@]2(C)[C@@H]1[C@H](O)C[C@@H]1[C@@]3(C)CC[C@H](O[C@@H]4O[C@H](CO)[C@@H](O)[C@H](O)[C@H]4O[C@@H]4O[C@H](CO)[C@@H](O)[C@H](O)[C@H]4O)C(C)(C)[C@@H]3CC[C@]12C |  | 1.7 to 4.7 | 16.8 to 2800 |  | 
CC(C)=CCC[C@](C)(O[C@@H]1O[C@H](CO)[C@@H](O)[C@H](O)[C@H]1O)[C@H]1CC[C@]2(C)[C@@H]1[C@H](O)C[C@@H]1[C@@]3(C)CC[C@H](O[C@@H]4O[C@H](CO)[C@@H](O)[C@H](O)[C@H]4O[C@@H]4O[C@H](CO)[C@@H](O)[C@H](O)[C@H]4O)C(C)(C)[C@@H]3CC[C@]12C [GINSENOSIDE RD] |  |  | 16.8 to 2800 |  | 
CC(C)=CCC[C@](C)(O[C@@H]1O[C@H](CO[C@@H]2OC[C@H](O)[C@H](O)[C@H]2O)[C@@H](O)[C@H](O)[C@H]1O)[C@H]1CC[C@]2(C)[C@@H]1[C@H](O)C[C@@H]1[C@@]3(C)CC[C@H](O[C@@H]4O[C@H](CO)[C@@H](O)[C@H](O)[C@H]4O[C@@H]4O[C@H](CO)[C@@H](OC(=O)CC(=O)O)[C@H](O)[C@H]4O)C(C)(C)[C@@H]3CC[C@]12C |  | 1.7 to 4.7 | 16.8 to 2800 |  | 
CC(C)=CCC[C@](C)(O[C@@H]1O[C@H](CO[C@@H]2O[C@@H](CO)[C@H](O)[C@H]2O)[C@@H](O)[C@H](O)[C@H]1O)[C@H]1CC[C@]2(C)[C@@H]1[C@H](O)C[C@@H]1[C@@]3(C)CC[C@H](O[C@@H]4O[C@H](CO)[C@@H](O)[C@H](O)[C@H]4O[C@@H]4O[C@H](COC(=O)CC(=O)O)[C@@H](O)[C@H](O)[C@H]4O)C(C)(C)[C@@H]3CC[C@]12C |  | 1.7 to 4.7 | 16.8 to 2800 |  | 
CC(C)=CCC[C@](C)(O[C@@H]1O[C@H](CO[C@@H]2O[C@H](CO)[C@@H](O)[C@H](O)[C@H]2O)[C@@H](O)[C@H](O)[C@H]1O)[C@H]1CC[C@]2(C)[C@@H]1[C@H](O)C[C@@H]1[C@@]3(C)CC[C@H](O[C@@H]4O[C@H](CO)[C@@H](O)[C@H](O)[C@H]4O[C@@H]4O[C@H](COC(=O)CC(=O)O)[C@@H](O)[C@H](O)[C@H]4O)C(C)(C)[C@@H]3CC[C@]12C |  | 1.7 to 4.7 | 16.8 to 2800 |  | 
COc1ccc2cc3[n+](cc2c1OC)CCc1cc2c(cc1-3)OCO2 |  |  |  |  | Active
